# Active and inactive are the calls of the source. The calls are words filed in the database; no cut-off is given here.
# How the values were obtained:
# K562 = assay: Cytotoxicity against human K562 cells assessed as growth inhibition after 72 hrs by calcein AM staining-based fluoroscence assay; type: functional, cell-based; conditions: K562, 72 h
# G-361 [1] = assay: Induction of apoptosis in human G361 cells assessed as caspase 3/7 activation using Ac-DEVD-AMC as substrate at 300 nM after 24 hrs by fluorimetry assay; type: functional, cell-based
# G-361 [2] = assay: Induction of apoptosis in human G361 cells assessed as decrease in Mcl-1 at 300 nM after 24 hrs by immunoblotting analysis; type: functional, cell-based
# Outline: (§1)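 Treated G361 cells harvested into Laemmli sample buffer. Proteins resolved by SDS-PAGE and blotted to nitrocellulose. Membranes blocked, probed overnight with specific primary antibodies, then peroxidase-conjugated secondaries. ECL detection by CCD camera. Actin served as loading control.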
# G-361 [3] = assay: Induction of apoptosis in human G361 cells assessed as caspase 9 activation using Ac-DEHD-AMC as substrate at 300 nM after 24 hrs by fluorimetry assay; type: functional, cell-based; conditions: in the assay text read “Ac-LEHD-AMC” for “Ac-DEHD-AMC”
# Outline: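 G361 lysates were made in CHAPS extraction buffer, pH 7.4, clarified at 10000g, and protein-equalized. They were incubated 24 h with 100 μM Ac-LEHD-AMC in 100 mM HEPES pH 7.5, 0.5 mM EDTA, 20% glycerol, 5 mM DTT. AMC fluorescence read at 355/460 nm (ex/em).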
# G-361 [4] = assay: Induction of apoptosis in human G361 cells assessed as induction of caspase-7 clevage at 300 nM after 24 hrs by immunoblotting analysis; type: functional, cell-based; outline: as §1
# G-361 [5] = assay: Induction of apoptosis in human G361 cells assessed as decrease in Mcl-1 protein level at 300 nM after 24 hrs by immunoblotting analysis; type: functional, cell-based; outline: as §1
# G-361 [6] = assay: Induction of apoptosis in human G361 cells assessed as induction of PARP-1 clevage at 300 nM after 24 hrs by immunoblotting analysis; type: functional, cell-based; outline: as §1
# HOS = assay: Cytotoxicity against human HOS cells assessed as growth inhibition after 72 hrs by calcein AM staining-based fluoroscence assay; type: functional, cell-based
# G-361 [7] = assay: Cytotoxicity against human G361 cells assessed as growth inhibition after 72 hrs by calcein AM staining-based fluoroscence assay; type: functional, cell-based; conditions: G-361, 72 h
# G-361 [8] = assay: Induction of apoptosis in human G361 cells assessed as induction of caspase-3 clevage at 300 nM after 24 hrs by immunoblotting analysis; type: functional, cell-based; outline: as §1
# [9] = target: Cyclin-dependent kinase 9 (Homo sapiens) (UniProt P50750); assay: Inhibition of CDK9-mediated RNA polymerase 2 phosphorylation at ser2 in human G361 cells at 300 nM after 24 hrs by immunoblotting analysis; type: cell-based; conditions: G-361; outline: as §1
# Cyclin-dependent kinase 9 (Homo sapiens), sequence (P50750 whole entry): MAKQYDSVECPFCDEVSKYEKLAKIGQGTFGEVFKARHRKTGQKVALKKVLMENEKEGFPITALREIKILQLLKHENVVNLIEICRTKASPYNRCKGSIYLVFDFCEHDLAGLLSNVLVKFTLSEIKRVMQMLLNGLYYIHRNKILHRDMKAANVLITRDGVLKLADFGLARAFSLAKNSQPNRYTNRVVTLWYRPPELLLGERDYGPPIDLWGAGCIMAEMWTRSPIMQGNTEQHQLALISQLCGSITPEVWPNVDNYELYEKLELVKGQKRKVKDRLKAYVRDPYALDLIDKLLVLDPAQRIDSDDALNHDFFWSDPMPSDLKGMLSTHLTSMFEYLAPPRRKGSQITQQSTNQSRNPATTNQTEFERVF
# CDK2/CDK4 (Homo sapiens) = CDK2/CDK4 (Homo sapiens) (UniProt P11802+P24941); assay: Inhibition of CDK2/4-mediated retinoblastoma protein phosphorylation at ser780 in human G361 cells at 300 nM after 24 hrs by immunoblotting analysis; type: cell-based; conditions: G-361; outline: as §1
# G-361 [10] = assay: Induction of apoptosis in human G361 cells assessed as induction of caspase-9 clevage at 300 nM after 24 hrs by immunoblotting analysis; type: functional, cell-based; outline: as §1
# HCT-116 = assay: Cytotoxicity against human HCT116 cells assessed as growth inhibition after 72 hrs by calcein AM staining-based fluoroscence assay; type: functional, cell-based; conditions: HCT-116, 72 h
# [11] = target: Cyclin-dependent kinase 2/cyclin E1 (Homo sapiens, UniProt P24941); assay: Inhibition of human recombinant CDK2/Cyclin E expressed in baculovirus infected sf9 cells using histone H1 as substrate
# MCF7 = assay: Cytotoxicity against human MCF7 cells assessed as growth inhibition after 72 hrs by calcein AM staining-based fluoroscence assay; type: functional, cell-based; conditions: MCF7, 72 h
# HeLa = assay: Cytotoxicity against human HeLa cells assessed as growth inhibition after 72 hrs by calcein AM staining-based fluoroscence assay; type: functional, cell-based
# [12] = target: Cyclin-dependent kinase 1 (Homo sapiens, UniProt P06493); assay: Inhibition of human recombinant CDK1
# Cyclin-dependent kinase 1, sequence (P06493 whole entry): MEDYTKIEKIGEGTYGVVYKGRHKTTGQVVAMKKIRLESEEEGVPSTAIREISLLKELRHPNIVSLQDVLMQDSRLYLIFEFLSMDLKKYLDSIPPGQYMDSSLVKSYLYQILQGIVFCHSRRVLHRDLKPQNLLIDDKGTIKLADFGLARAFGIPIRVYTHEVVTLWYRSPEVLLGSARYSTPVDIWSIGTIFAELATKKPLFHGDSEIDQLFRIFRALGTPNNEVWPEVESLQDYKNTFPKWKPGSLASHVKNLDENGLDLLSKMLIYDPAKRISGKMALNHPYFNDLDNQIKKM
# [13] = target: Cyclin-dependent kinase 2/cyclin E1 (Homo sapiens) (UniProt P24864+P24941); assay: Ratio of roscovitine IC50 to compound IC50 for human recombinant CDK2/Cyclin E; type: protein-complex assay
Compound,IC50 (K562) [nM],Activity (G-361 [1]),Activity (G-361 [2]),Activity (G-361 [3]),Activity (G-361 [4]),Activity (G-361 [5]),Activity (G-361 [6]),IC50 (HOS) [nM],IC50 (G-361 [7]) [nM],Activity (G-361 [8]),Inhibition of RNA polymerase II Ser2 phosphorylation (qualitative) [9],inhibition (CDK2/CDK4 (Homo sapiens)),Activity (G-361 [10]),IC50 (HCT-116) [nM],IC50 [11] [nM],IC50 (MCF7) [nM],IC50 (HeLa) [nM],IC50 [12] [nM],Ratio IC50 [13]
NC1CCC(Nc2nc(NCc3ccc(-n4cccn4)cc3)c3ncn(C4CCCC4)c3n2)CC1 (stereo unspecified),119,Active,Active,Active,Active,Active,Active,103,220,Active,Active,Active,Active,320,12,139,170,,
CC(C)(O)CNc1nc(NCc2ccc(-c3ccco3)nc2)c2ncn(C3CCCC3)c2n1,1420,,,,,,,560,2100,,,,,1270,120,1300,667,555,
NC1CCC(Nc2nc(NCc3ccc(-c4ccccc4)nc3)c3ncn(C4CCCC4)c3n2)CC1 (stereo unspecified),,,,,,,,206,895,,,,,563,31,483,114,184,
NC1CCC(Nc2nc(NCc3ccc(-c4ccsc4)cc3)c3ncn(C4CCCC4)c3n2)CC1 (stereo unspecified),150,,,,,,,120,570,,,,,315,14,145,220,,
NC1CCC(Nc2nc(NCc3ccc(-c4cccs4)nc3)c3ncn(C4CCCC4)c3n2)CC1 (stereo unspecified),100,Active,Active,Active,Active,Active,Active,32,150,Active,Active,Active,Active,97,4,92,40,,20
NC1CCC(Nc2nc(NCc3ccc(-c4cccc(F)c4)nc3)c3ncn(C4CCCC4)c3n2)CC1 (stereo unspecified),61,Active,Active,Active,Active,Active,Active,44,49,Active,Active,Active,Active,74,14,33,36,,
CC[C@H](CO)Nc1nc(NCc2ccccc2)c2ncn(C(C)C)c2n1 [SELICICLIB],,,,,,,,,,,,,,,,12300,28600,,
NC1CCC(Nc2nc(NCc3ccc(-c4ccccc4O)cc3)c3ncn(C4CCCC4)c3n2)CC1 (stereo unspecified),2610,,,,,,,1160,4150,,,,,4350,68,2910,4180,777,
NC1CCC(Nc2nc(NCc3ccc(-c4cccs4)cc3)c3ncn(C4CCCC4)c3n2)CC1 (stereo unspecified),307,,,,,,,247,655,,,,,592,20,290,358,,
Nc1ccccc1-c1ccc(CNc2nc(NC3CCC(N)CC3)nc3c2ncn3C2CCCC2)cn1 (stereo unspecified),200,,,,,,,398,730,,,,,635,10,117,535,,
Nc1ccccc1-c1ccc(CNc2nc(NC3CCC(N)CC3)nc3c2ncn3C2CCCC2)cc1 (stereo unspecified),1110,,,,,,,1880,4120,,,,,930,20.5,977,1010,,
COc1ccccc1-c1ccc(CNc2nc(NC3CCC(N)CC3)nc3c2ncn3C2CCCC2)cn1 (stereo unspecified),66,,,,,,,122,140,,,,,177,34,82,39,,
NC1CCC(Nc2nc(NCc3ccc(Br)cc3)c3ncn(C4CCCC4)c3n2)CC1 (stereo unspecified),1170,,,,,,,995,1480,,,,,790,,850,1510,,
NC1CCC(Nc2nc(NCc3ccc(-c4ccco4)cc3)c3ncn(C4CCCC4)c3n2)CC1 (stereo unspecified),96,,,,,,,102,164,,,,,129,11.4,85,71,,
NC1CCC(Nc2nc(NCc3cc(Cl)ccc3O)c3ncn(C4CCCC4)c3n2)CC1 (stereo unspecified),690,,,,,,,490,390,,,,,350,8,430,750,23,
NC1CCC(Nc2nc(NCc3ccc(-c4ccoc4)cc3)c3ncn(C4CCCC4)c3n2)CC1 (stereo unspecified),287,,,,,,,140,670,,,,,1040,13,247,140,,
Nc1ccccc1CNc1nc(NC2CCC(N)CC2)nc2c1ncn2C1CCCC1 (stereo unspecified),4040,,,,,,,2030,2070,,,,,2300,18,2330,1030,93,
NC1CCC(Nc2nc(NCc3ccc(-c4ccccc4)cc3)c3ncn(C4CCCC4)c3n2)CC1 (stereo unspecified),,,,,,,,,,,,,,,26,,,,
NC1CCC(Nc2nc(NCc3ccc(-c4cccc(F)c4)cc3)c3ncn(C4CCCC4)c3n2)CC1 (stereo unspecified),290,,,,,,,211,815,,,,,551,33.5,293,445,,
OC1CCC(Nc2nc(NCc3ccc(-c4ccco4)nc3)c3ncn(C4CCCC4)c3n2)CC1 (stereo unspecified),303,,,,,,,180,443,,,,,617,23,390,247,,
COc1ccccc1-c1ccc(CNc2nc(NC3CCC(N)CC3)nc3c2ncn3C2CCCC2)cc1 (stereo unspecified),347,,,,,,,150,545,,,,,430,33,303,333,,
NC1CCC(Nc2nc(NCc3ccc(Br)nc3)c3ncn(C4CCCC4)c3n2)CC1 (stereo unspecified),1180,,,,,,,935,640,,,,,577,,483,633,,
NC1CCC(Nc2nc(NCc3ccc(-c4ccsc4)nc3)c3ncn(C4CCCC4)c3n2)CC1 (stereo unspecified),150,Active,Active,Active,Active,Active,Active,89,272,Active,,,Active,145,18,100,75,,
CC(C)(O)CNc1nc(NCc2ccc(-c3ccco3)cc2)c2ncn(C3CCCC3)c2n1,16800,,,,,,,21400,17400,,,,,16700,478,15300,14800,> 999,
NC1CCC(Nc2nc(NCc3ccc(-c4ccco4)nc3)c3ncn(C4CCCC4)c3n2)CC1 (stereo unspecified),67,Active,Active,Active,Active,Active,Active,44,97,Active,Active,Active,Active,86,10,33,30,,
